Experimental data published in ChEMBL document CHEMBL1124744, “Development of a novel series of (2-quinolinylmethoxy)phenyl-containing compounds as high-affinity leukotriene D4 receptor antagonists. 2. Effects of an additional phenyl ring on receptor affinity” (J Med Chem, 1990).

Experiments:
[1] = molecular target: T1, Cysteinyl leukotriene receptor 1 (Cavia porcellus, UniProt Q2NNR5); assay: Binding affinity against Cysteinyl leukotriene D4 receptor from guinea pig lung was determined using [3H]-LTD4 (0.2 nM)
T1 sequence (Q2NNR5 whole entry): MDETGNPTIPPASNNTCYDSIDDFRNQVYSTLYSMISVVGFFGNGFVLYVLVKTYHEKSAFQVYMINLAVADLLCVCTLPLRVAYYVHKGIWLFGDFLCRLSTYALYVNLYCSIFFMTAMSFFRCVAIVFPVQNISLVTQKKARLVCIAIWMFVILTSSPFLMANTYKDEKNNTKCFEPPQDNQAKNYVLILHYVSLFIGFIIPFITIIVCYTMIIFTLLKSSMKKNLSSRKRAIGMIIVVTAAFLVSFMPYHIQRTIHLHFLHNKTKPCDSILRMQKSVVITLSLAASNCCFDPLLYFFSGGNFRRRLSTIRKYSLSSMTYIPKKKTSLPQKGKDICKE
Summary of the method: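 Guinea pig lung membranes were used in a radioligand competition assay against 0.2 nM [3H]LTD4, with compounds at multiple concentrations. IC50 was determined graphically and converted to Ki. Values are means ± SEM of N separate experiments.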

Cavia porcellus [2] = organism: Cavia porcellus; assay: Inhibition of LTC4-induced contractions from guinea pig peripheral lung strips; assay type: functional
Summary of the method: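 Guinea pig peripheral lung strips were contracted with 0.2 nM LTC4, and inhibition was measured. IC50 was determined graphically; values are means ± SEM of N separate experiments.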

Cavia porcellus [3] = organism: Cavia porcellus; assay: Oral activity expressed as effective dose in LTD4-induced wheal assay in guinea pig; assay type: functional
Summary of the method: (§1)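 In guinea pigs, compounds were given orally 1 h before intradermal injection of 100 ng LTD4, and wheal inhibition was measured. Five animals were used per dose. ED50 was determined from at least three doses; single doses are reported as % inhibition in mg/kg.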

Cavia porcellus [4] = organism: Cavia porcellus; assay: Oral activity expressed as effective dose in leukotriene mediated anaphylaxis assay in guinea pig; assay type: functional
Summary of the method: (§2)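 Guinea pigs immunized with ovalbumin were pretreated with pyrilamine, propranolol and indomethacin. Compounds were given orally 1 h before aerosol antigen challenge. Six animals were used per dose. ED50 was determined from at least three doses; single doses are reported as % inhibition in mg/kg.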

[5] = molecular target: T2, Cysteinyl leukotriene receptor 1 (Cavia porcellus) (UniProt Q2NNR5); assay: Binding affinity against Cysteinyl leukotriene D4 receptor from guinea pig lung was determined using [3H]LTD4 (0.2 nM) at compound concentration of 1 uM
T2 sequence (whole entry): T1 sequence (Q2NNR5 whole entry)

Cavia porcellus [6] = organism: Cavia porcellus; assay: Oral activity expressed as percent inhibition in leukotriene mediated anaphylaxis assay in guinea pig at 30 uM; assay type: functional; summary of the method: as §2
[7] = molecular target: T1, Cysteinyl leukotriene receptor 1; assay: Binding affinity against Cysteinyl leukotriene D4 receptor from guinea pig trachea using [3H]LTD4; conditions: read-out: pA2 (converted)
[8] = molecular target: T1, Cysteinyl leukotriene receptor 1; assay: Inhibitory concentration of compound against binding of Cysteinyl leukotriene D4 receptor from guinea pig lung using [3H]LTD4
Cavia porcellus [9] = organism: Cavia porcellus; assay: Oral activity expressed as percent inhibition in LTD4-induced wheal assay in guinea pig at 18 uM; assay type: functional; conditions: in the assay text read “18 mg/kg” for “18 uM”; summary of the method: as §1
Cavia porcellus [10] = organism: Cavia porcellus; assay: Oral activity expressed as percent inhibition in LTD4-induced wheal assay in guinea pig at 3 uM; assay type: functional; summary of the method: as §1
Cavia porcellus [11] = organism: Cavia porcellus; assay: Oral activity expressed as percent inhibition in leukotriene mediated anaphylaxis assay in guinea pig at 10 uM; assay type: functional; summary of the method: as §2
Cavia porcellus [12] = organism: Cavia porcellus; assay: Inhibits leukotriene D4 in guinea pig by wheal essay at 9 uM concentration; assay type: functional; summary of the method: as §1
Cavia porcellus [13] = organism: Cavia porcellus; assay: Inhibits leukotriene mediated anaphylaxis in guinea pig at 60 uM concentration; assay type: functional; summary of the method: as §2
[14] = molecular target: T1, Cysteinyl leukotriene receptor 1; assay: Binding affinity against Cysteinyl leukotriene D4 receptor from guinea pig lung was determined using [3H]LTD4
Summary of the method: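 Guinea pig lung membranes; competition against 0.2 nM [3H]LTD4 with test compounds at multiple concentrations. IC50 was determined graphically and converted to Ki. Values are means ± SEM of N separate experiments.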

Cavia porcellus [15] = organism: Cavia porcellus; assay: Oral activity expressed as percent inhibition in LTD4-induced wheal assay in guinea pig at 9 uM; assay type: functional; summary of the method: as §1
Cavia porcellus [16] = organism: Cavia porcellus; assay: Oral activity expressed as percent inhibition in LTD4-induced wheal assay in guinea pig at 13 uM; assay type: functional

Ki [1]	IC50 (Cavia porcellus [2])	Structure (SMILES)	Inhibition (Cavia porcellus [6])	other results
3 nM	2.7 nM	c1ccc(Cc2nn[nH]n2)c(COc2ccc(OCc3ccc4ccccc4n3)cc2)c1 [RG-12525]		ED50 (Cavia porcellus [3]): 4.9 mg/kg; ED50 (Cavia porcellus [4]): 2.2 mg/kg; Kb [5]: 3 nM
20 nM	19 nM	c1cc(OCc2ccc3ccccc3n2)cc(OCc2ccccc2-c2nnn[nH]2)c1		
8 nM	9 nM	c1cc(COc2ccc(OCc3ccc4ccccc4n3)cc2)cc(OCc2nn[nH]n2)c1	27%	ED50 (Cavia porcellus [3]): 2.8 mg/kg
		CN(C)C(=O)CCSC(SCCC(=O)O)c1cccc(/C=C/c2ccc3ccc(Cl)cc3n2)c1 (centres undefined) [MK-571]		Kb [7]: 1 nM
8 nM	16 nM	COC(=O)c1ccc(COc2cccc(OCc3ccc4ccccc4n3)c2)c(OCc2nn[nH]n2)c1	9%	
		O=C(O)c1ccccc1Nc1cccc(OCc2ccc3ccccc3n2)c1 [SR-2640]		IC50 [8]: 23 nM
16 nM		c1cc(OCc2cccc(-c3nn[nH]n3)c2)cc(OCc2ccc3ccccc3n2)c1	83%	Inhibition (Cavia porcellus [9]): 45%
22 nM		COc1cc(-c2nn[nH]n2)ccc1OCc1ccc(OCc2ccc3ccccc3n2)cc1		
16 nM	36 nM	COc1cc(-c2nn[nH]n2)ccc1OCc1cccc(OCc2ccc3ccccc3n2)c1	9%	
8.5 nM	20 nM	C(=C\c1cccc(-c2nn[nH]n2)c1)/c1cccc(OCc2ccc3ccccc3n2)c1		Inhibition (Cavia porcellus [10]): 15%
7.3 nM	20 nM	c1cc(OCc2ccc(Cc3nnn[nH]3)cc2)cc(OCc2ccc3ccccc3n2)c1		ED50 (Cavia porcellus [3]): 6.8 mg/kg; ED50 (Cavia porcellus [4]): 30 mg/kg
10 nM	12 nM	c1cc(COc2cccc(OCc3ccc4ccccc4n3)c2)cc(Cc2nnn[nH]2)c1		ED50 (Cavia porcellus [3]): 1.8 mg/kg; ED50 (Cavia porcellus [4]): 10 mg/kg
5.3 nM	20 nM	c1cc(COc2cccc(-c3nn[nH]n3)c2)cc(OCc2ccc3ccccc3n2)c1	45%	ED50 (Cavia porcellus [3]): 28 mg/kg
2.2 nM	8 nM	c1cc(OCc2ccc(OCc3nn[nH]n3)cc2)cc(OCc2ccc3ccccc3n2)c1	82%	Inhibition (Cavia porcellus [9]): 59%
2.5 nM		Clc1ccc2ccc(/C=C/c3ccc(OCc4ccccc4Cc4nnn[nH]4)cc3)nc2c1		
3.4 nM		C(=C\c1ccc2ccccc2n1)/c1ccc(OCc2ccccc2Cc2nnn[nH]2)cc1		Inhibition (Cavia porcellus [11]): 80%
8 nM	34 nM	c1cc(COc2ccc(OCc3ccc4ccccc4n3)cc2)cc(Cc2nnn[nH]2)c1		ED50 (Cavia porcellus [3]): 3 mg/kg; Inhibition (Cavia porcellus [11]): 64%
2.9 nM	14 nM	c1cc(COc2ccc(-c3nn[nH]n3)cc2)cc(OCc2ccc3ccccc3n2)c1	-9%	

Ki [1]	IC50 (Cavia porcellus [2])	Structure (SMILES)	Inhibition (Cavia porcellus [6])	other results
7 nM	6.3 nM	COc1cc(COc2cccc(OCc3ccc4ccccc4n3)c2)cc(-c2nn[nH]n2)c1		ED50 (Cavia porcellus [3]): 38 mg/kg; Inhibition (Cavia porcellus [11]): 17%
10 nM		COc1cc(OCc2cccc(OCc3ccc4ccccc4n3)c2)cc(-c2nnn[nH]2)c1		
2.5 nM		Clc1ccc2ccc(COc3ccc(OCc4ccccc4Cc4nnn[nH]4)cc3)nc2c1		
17 nM	20 nM	c1cc(CCc2cccc(-c3nn[nH]n3)c2)cc(OCc2ccc3ccccc3n2)c1		ED50 (Cavia porcellus [4]): 24 mg/kg; Inhibition (Cavia porcellus [9]): 44%
40 nM	100 nM	O=C(O)c1cccc(COc2cccc(OCc3ccc4ccccc4n3)c2)c1		Inhibition (Cavia porcellus [12]): 7%; Inhibition (Cavia porcellus [13]): 60%
12 nM	9.5 nM	c1cc(OCc2ccc3ccccc3n2)cc(OCc2ccccc2Cc2nnn[nH]2)c1	75%	Inhibition (Cavia porcellus [9]): 17%
		O=S(=O)(Nc1cccc(OCc2ccc3ccccc3n2)c1)C(F)(F)F [RITOLUKAST]		Ki [14]: 35 nM
31 nM	44 nM	c1ccc2nc(COc3ccc(COc4ccc(-c5nn[nH]n5)cc4)cc3)ccc2c1	64%	ED50 (Cavia porcellus [3]): 8 mg/kg
90 nM	75 nM	O=C(O)c1ccc(COc2cccc(OCc3ccc4ccccc4n3)c2)cc1		
8.5 nM	12 nM	c1ccc2nc(COc3ccc(OCc4ccc(Cc5nnn[nH]5)cc4)cc3)ccc2c1		ED50 (Cavia porcellus [4]): 30 mg/kg; Inhibition (Cavia porcellus [15]): 34%
7.5 nM	13 nM	COc1cc(OCc2ccc(OCc3ccc4ccccc4n3)cc2)cc(-c2nn[nH]n2)c1		Inhibition (Cavia porcellus [16]): 26%
2.1 nM	4.2 nM	c1ccc(OCc2nn[nH]n2)c(COc2ccc(OCc3ccc4ccccc4n3)cc2)c1		Inhibition (Cavia porcellus [10]): 45%; Inhibition (Cavia porcellus [11]): 61%
	940 nM	CCCc1c(OCC(O)COc2ccc3c(=O)cc(C(=O)O)oc3c2CCC)ccc(C(C)=O)c1O (centres undefined) [FPL-55712]		
17 nM	27 nM	c1cc(OCc2ccc3ccccc3n2)cc(OCc2ccccc2OCc2nn[nH]n2)c1		ED50 (Cavia porcellus [4]): 10 mg/kg; Inhibition (Cavia porcellus [9]): 42%
4.3 nM	9 nM	COc1cc(-c2nn[nH]n2)ccc1COc1cccc(OCc2ccc3ccccc3n2)c1	45%	Inhibition (Cavia porcellus [15]): 22%
10 nM	12 nM	c1cc(OCc2ccc(-c3nnn[nH]3)cc2)cc(OCc2ccc3ccccc3n2)c1		ED50 (Cavia porcellus [3]): 6.5 mg/kg; ED50 (Cavia porcellus [4]): 10 mg/kg
2.2 nM	2 nM	c1cc(COc2ccc(OCc3ccc4ccccc4n3)cc2)cc(-c2nn[nH]n2)c1		ED50 (Cavia porcellus [3]): 2 mg/kg; Inhibition (Cavia porcellus [11]): 33%
13 nM	24 nM	c1cc(OCc2cccc(OCc3nn[nH]n3)c2)cc(OCc2ccc3ccccc3n2)c1	64%	Inhibition (Cavia porcellus [9]): 37%
